Active and inactive are the calls of the source. The rule behind the calls is not given here.

Assay [1] has as its system MGC-803. Nature of the assay: Inhibition of colony formation in human MGC-803 cells at 0.5 to 1.5 umol/L after 7 days by crystal violet staining based assay. In kind it is functional, cell-based. The conditions noted are these: dose micromol/L 0.5-1.5, time 7.0 day. In a few lines: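 5000 cells per well seeded and held 24 h at 37 °C, 5% CO2, then exposed to graded concentrations (0.5, 1, 1.5 µmol/L). After 7 days the medium was removed and wells were washed twice with PBS. Colonies fixed in 4% paraformaldehyde and stained with 0.1% crystal violet.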

For assay [2], the system named is SGC-7901. Put plainly: Induction of apoptosis in human SGC-7901 cells assessed as downregulation of Mcl-1 level at 0.5 to 1.5 umol/L after 48 hrs Western blot analysis. Type of assay: functional, cell-based. The conditions noted are these: dose micromol/L 0.5-1.5, time 48.0 hrs. In a few lines:
(§1)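 Western blot. Cells were treated with compound concentrations or DMSO for 48 h, then lysed, and lysates were denatured, run on SDS-PAGE and transferred to nitrocellulose. After blocking in 5% skimmed milk, membranes were incubated with primary antibodies at 4 °C for 8 h, then secondary antibodies, with ECL detection.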

Assay [3] deals with SGC-7901. Put plainly: Inhibition of Ras/Raf/MEK/ERK signalling pathway in human SGC-7901 cells assessed as downregulation of FoxO3a expression at 0.5 to 1.5 umol/L after 48 hrs by Western blot analysis. In kind it is cell-based. Conditions: dose micromol/L 0.5-1.5, time 48.0 hrs. In a few lines:
(§2)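 Cells treated with graded concentrations or DMSO for 48 h, then harvested and lysed. Lysates denatured, resolved by SDS-PAGE and transferred to nitrocellulose. Membranes blocked with 5% skimmed milk and probed with primary antibodies at 4 °C for 8 h, then with secondary antibodies. Bands detected by ECL.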
(In general: A western blot detects proteins with antibodies after separation by electrophoresis.)

Assay [4] deals with SGC-7901. Nature of the assay: Induction of apoptosis in human SGC-7901 cells assessed as downregulation of Bcl-2 level at 0.5 to 1.5 umol/L after 48 hrs Western blot analysis. In kind it is functional, cell-based. Conditions: dose micromol/L 0.5-1.5, time 48.0 hrs. In a few lines:
as §1

Assay [5] deals with MGC-803. Put plainly: Cell cycle arrest at G2 phase in human MGC-803 cells assessed as downregulation of CDK1 level at 0.5 to 1.5 umol/L after 48 hrs by Western blot analysis. In kind it is functional, cell-based. The conditions noted are these: dose micromol/L 0.5-1.5, time 48.0 hrs. An outline of the steps:
as §1

The subject of assay [6] is MGC-803. Nature of the assay: Inhibition of Ras/Raf/MEK/ERK signalling pathway in human MGC-803 cells assessed as effect on RAS level at 0.5 to 1.5 umol/L after 48 hrs by Western blot analysis. Type of assay: cell-based. The conditions noted are these: dose micromol/L 0.5-1.5, time 48.0 hrs. In a few lines: as §2
The subject of assay [7] is MGC-803. Put plainly: Induction of apoptosis in human MGC-803 cells assessed as downregulation of XIAP level at 0.5 to 1.5 umol/L after 48 hrs Western blot analysis. In kind it is functional, cell-based. The conditions noted are these: dose micromol/L 0.5-1.5, time 48.0 hrs. In a few lines: as §1
For assay [8], the system named is HGC-27. Put plainly: Induction of apoptosis in human HGC-27 cells assessed as downregulation of Mcl-1 level at 0.5 to 1.5 umol/L after 48 hrs Western blot analysis. In kind it is functional, cell-based. The conditions noted are these: dose micromol/L 0.5-1.5, time 48.0 hrs. An outline of the steps:
as §1

Assay [9] concerns MGC-803. Nature of the assay: Inhibition of Akt/mTOR signalling pathway in human MGC-803 cells assessed as decrease in AKT phosphorylation at Ser473 residue at 0.5 to 1.5 umol/L after 48 hrs by Western blot analysis. Conditions: dose micromol/L 0.5-1.5, time 48.0 hrs. In kind it is cell-based. In a few lines:
as §2

Assay [10] deals with SGC-7901. Nature of the assay: Induction of apoptosis in human SGC-7901 cells assessed as downregulation of c-IAP1 level at 0.5 to 1.5 umol/L after 48 hrs Western blot analysis. In kind it is functional, cell-based. The conditions noted are these: dose micromol/L 0.5-1.5, time 48.0 hrs. An outline of the steps:
as §1

Assay [11] concerns HGC-27. Put plainly: Anticancer activity against human HGC-27 cells assessed as inhibition of cell proliferation after 48 hrs by MTT assay. In kind it is functional, cell-based. In a few lines: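 MTT assay with 48 h compound exposure. MTT solution was then added and incubated 4 h at 37 °C, the supernatant discarded and formazan dissolved in DMSO, with absorbance read at 490 nm. IC50 values were calculated from three independent experiments, reported as mean SD.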
Background: Formazan colour is commonly taken as a measure of viable cells.

In assay [12] the test system is MGC-803. Nature of the assay: Inhibition of Ras/Raf/MEK/ERK signalling pathway in human MGC-803 cells assessed as decrease in ERK1/2 phosphorylation after 48 hrs by Western blot analysis. The conditions noted are these: dose micromol/L 0.5-1.5, time 48.0 hrs. Type of assay: cell-based. In a few lines: as §2
Assay [13] relates to HGC-27. Nature of the assay: Induction of apoptosis in human HGC-27 cells assessed as increase in nucleus concentration at 0.5 to 1.5 umol/L after 48 hrs by imaging analysis. In kind it is functional, cell-based. Conditions: dose micromol/L 0.5-1.5, time 48.0 hrs.
The subject of assay [14] is MGC-803. Nature of the assay: Induction of apoptosis in human MGC-803 cells assessed as downregulation of Bcl-2 level at 0.5 to 1.5 umol/L after 48 hrs Western blot analysis. In kind it is functional, cell-based. The conditions noted are these: dose micromol/L 0.5-1.5, time 48.0 hrs. An outline of the steps:
as §1

Assay [15] concerns SGC-7901. Nature of the assay: Inhibition of Ras/Raf/MEK/ERK signalling pathway in human SGC-7901 cells assessed as effect on RAS level at 0.5 to 1.5 umol/L after 48 hrs by Western blot analysis. Type of assay: cell-based. Conditions: dose micromol/L 0.5-1.5, time 48.0 hrs. In a few lines: as §2
The test system of assay [16] is HGC-27. Put plainly: Inhibition of Ras/Raf/MEK/ERK signalling pathway in human HGC-27 cells assessed as downregulation of c-Myc expression at 0.5 to 1.5 umol/L after 48 hrs by Western blot analysis. In kind it is cell-based. The conditions noted are these: dose micromol/L 0.5-1.5, time 48.0 hrs. An outline of the steps: as §2
Assay [17] deals with MGC-803. Put plainly: Induction of apoptosis in human MGC-803 cells assessed as induction of DNA fragmentation at 0.5 to 1.5 umol/L after 48 hrs by imaging analysis. In kind it is functional, cell-based. Conditions: dose micromol/L 0.5-1.5, time 48.0 hrs.
Assay [18] has as its system HGC-27. Put plainly: Inhibition of Akt/mTOR signalling pathway in human HGC-27 cells assessed as decrease in AKT phosphorylation at Ser473 residue at 0.5 to 1.5 umol/L after 48 hrs by Western blot analysis. The conditions noted are these: dose micromol/L 0.5-1.5, time 48.0 hrs. Type of assay: cell-based. An outline of the steps:
as §2

The test system of assay [19] is SGC-7901. Put plainly: Inhibition of Ras/Raf/MEK/ERK signalling pathway in human SGC-7901 cells assessed as downregulation of c-Myc expression at 0.5 to 1.5 umol/L after 48 hrs by Western blot analysis. Type of assay: cell-based. The conditions noted are these: dose micromol/L 0.5-1.5, time 48.0 hrs. In a few lines: as §2
In assay [20] the test system is SGC-7901. Put plainly: Cell cycle arrest in human SGC-7901 cells assessed as accumulation at G2/M phase at 0.5 to 1.5 umol/L after 48 hrs by RNase/propidium iodide staining based flow cytometry. In kind it is functional. Conditions: dose micromol/L 0.5-1.5, time 48.0 hrs. In a few lines:
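MGC-803, SGC-7901 and HGC-27 cells were seeded in 6-well plates and treated 48 h with compound or DMSO. Cells were then harvested and fixed in 70% cold ethanol at 4 °C for 8 h, and cell-cycle phase distribution was quantified by flow cytometry.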

Assay [21] concerns MGC-803. Put plainly: Induction of apoptosis in human MGC-803 cells assessed as downregulation of Mcl-1 level at 0.5 to 1.5 umol/L after 48 hrs Western blot analysis. Conditions: dose micromol/L 0.5-1.5, time 48.0 hrs. Type of assay: functional, cell-based. An outline of the steps: as §1
The test system of assay [22] is SGC-7901. Nature of the assay: Inhibition of Ras/Raf/MEK/ERK signalling pathway in human SGC-7901 cells assessed as decrease in c-Raf phosphorylation after 48 hrs by Western blot analysis. Type of assay: cell-based. The conditions noted are these: dose micromol/L 0.5-1.5, time 48.0 hrs. In a few lines: as §2
The test system of assay [23] is HGC-27. Nature of the assay: Induction of apoptosis in human HGC-27 cells after 48 hrs by flow cytometry analysis. Type of assay: functional, cell-based. Conditions: dose micromol/L 0.5-1.5, time 48.0 hrs. (A flow cytometer gives signals particle by particle.)

In the case of `COc1cc(N(Cc2nc3ccccc3[nH]2)S(=O)(=O)c2ccc(C)cc2)cc(OC)c1OC`, the inhibition result with MGC-803 [1], in the assay with SGC-7901 [3], in the assay on MGC-803 [9], in the assay with HGC-27 [16], with HGC-27 [18] and with SGC-7901 [19] was “Active” each time. In addition, the result in the assay with SGC-7901 [2], in the assay on SGC-7901 [4], with MGC-803 [5], in the assay with MGC-803 [7], in the assay with HGC-27 [8] and with SGC-7901 [10] was Active. In addition, the result in the assay with HGC-27 [13], in the assay with MGC-803 [14], in the assay with MGC-803 [17], in the assay with SGC-7901 [20] and in the assay on MGC-803 [21] was Active. The inhibition entry in the assay on MGC-803 [6] and with SGC-7901 [15] was “inactive” throughout. In addition, the Activity entry with HGC-27 [11] and in the assay on HGC-27 [23] was “Dose-dependent effect” throughout. In addition, the IC50 – broadly, the concentration that inhibits the measured activity by half – with HGC-27 [11] (HGC-27, 48 h) turned out to be 1.61 µM. In addition, the inhibition entry in the assay on MGC-803 [12] and in the assay with SGC-7901 [22] was “Dose-dependent effect” each time.

These data come from ChEMBL document CHEMBL4665669, “Novel tertiary sulfonamide derivatives containing benzimidazole moiety as potent anti-gastric cancer agents: Design, synthesis and SAR studies” (Eur J Med Chem, 2019).
